Measured values gathered from unrelated publications.
Compare with care: the assays were run in different laboratories.
Organism: Plasmodium falciparum
Observed: parasite growth

| SMILES | technique | strain | time | notes | IC50 |
| --- | --- | --- | --- | --- | --- |
| Brc1ccc2c(c1)nc(C1CCNCC1)n2Cc1ccccc1 | – | K1 | – | drug-resistant strain, blood stage | 0.061 µM |
| C[C@@H]1CC[C@H]2[C@@H](C)C(=O)O[C@@H]3O[C@@]4(C)CC[C@@H]1[C@]32OO4 | – | D6 | – | blood stage | 0.005 µg/mL |
| CCN(CC)CCCC(C)Nc1ccnc2cc(Cl)ccc12 (stereo not shown) | – | – | – | blood stage | 0.0109 µM |
| NCCNc1nc2cc(Cl)ccc2n1Cc1ccccc1 | – | K1 | – | drug-resistant strain, blood stage | 0.339 µM |
| CCN(CC)CCCC(C)Nc1ccnc2cc(Cl)ccc12 (stereo not shown) | – | W2 | 72 h | drug-resistant strain, blood stage | 0.1 µg/mL |
| OC(c1cc(C(F)(F)F)nc2c(C(F)(F)F)cccc12)C1CCCCN1 (stereo not shown) | – | 3D7 | – | blood stage | 0.0048 µM |
| O=C(Nc1ccc(F)cc1C(=O)O)c1ccc(-c2ccccc2)cc1 | resazurin | NF54 | 48 h | gametocyte | 0.00943 µM |
| COC1=CC(c2ccco2)=NC1=Cc1ccc(CCCCCCCCCC(C)O)[nH]1 (stereo not shown) | – | 7G8 | – | drug-resistant strain, blood stage | > 2.5 µM |
| CCN(CC)CCCC(C)Nc1ccnc2cc(Cl)ccc12 (stereo not shown) | imaging | W2 | 48 h | drug-resistant strain, blood stage | 0.234 µg/mL |
| COc1cc(CO)c(-c2ccc3c(c2O)[C@@H](C)N[C@H](C)C3)c2cccc(O)c12 | SYBR Green | W2 | – | drug-resistant strain, blood stage | 0.303 µM |
| Clc1ccc2c(c1)nc(C1CCNCC1)n2Cc1ccccc1 | – | K1 | – | drug-resistant strain, blood stage | 0.076 µM |
| CCN(CC)CCCC(C)Nc1ccnc2cc(Cl)ccc12 (stereo not shown) | – | DD2 | – | drug-resistant strain, blood stage | 0.102 µM |
| CCN(CC)CCCC(C)Nc1ccnc2cc(Cl)ccc12 (stereo not shown) | – | D6 | – | blood stage | 0.014 µg/mL |
| COC1=CC(c2cccn2C)=NC1=Cc1ccc(CCCCCCCCCC(C)O)[nH]1 (stereo not shown) | – | DD2 | – | drug-resistant strain, blood stage | > 2.5 µM |
| NCCCNc1nc2cc(Br)ccc2n1Cc1ccccc1 | – | K1 | – | drug-resistant strain, blood stage | 1.01 µM |
| CCc1ccc(C2=NC(=Cc3ccc(CCCCCCCCCC(C)O)[nH]3)C(OC)=C2)[nH]1 (stereo not shown) | – | DD2 | – | drug-resistant strain, blood stage | 0.015 µM |
| CCN(CC)CCCC(C)Nc1ccnc2cc(Cl)ccc12 (stereo not shown) | – | DD2 | – | drug-resistant strain | 0.102 µM |
| COC1=CC(c2ccc[nH]2)=NC1=Cc1ccc(CCCCCCCCCCCO)[nH]1 | – | DD2 | – | drug-resistant strain, blood stage | 0.036 µM |
| CCCCCCCCCCOc1cc2c(O)c(C(=O)OCC)cnc2cc1OCC | SYBR Green | HB3 | – | blood stage | < 0.0057 µM |
| COC1=CC(c2ccc[nH]2)=NC1=Cc1ccc(CCCCCCCCCCO)[nH]1 | – | DD2 | – | drug-resistant strain, blood stage | 0.08 µM |
| C[C@@H]1CC[C@H]2[C@@H](C)C(=O)O[C@@H]3O[C@@]4(C)CC[C@@H]1[C@]32OO4 | – | W2 | 72 h | drug-resistant strain, blood stage | 0.0038 µg/mL |
| COC1=CC(c2ccc[nH]2)=NC1=Cc1ccc(CCCCCCCCCCCCO)[nH]1 | – | 7G8 | – | drug-resistant strain, blood stage | 0.058 µM |
| NC(N)=NC(=O)c1cc(C#Cc2ccc(C(F)(F)F)c(C(=O)Nc3ccccn3)c2)cc(C(F)(F)F)c1 | – | K1 | – | drug-resistant strain, blood stage | 0.019 µM |
| Brc1ccc2c(c1)nc(N1CCNCC1)n2Cc1ccccc1 | – | K1 | – | drug-resistant strain, blood stage | 0.064 µM |
| CC1=C(C)C(c2ccc[nH]2)=NC1=Cc1ccc(CCCCCCCCCC(C)O)[nH]1 (stereo not shown) | – | DD2 | – | drug-resistant strain, blood stage | 1.19 µM |
